This note sets out measurements from ChEMBL document CHEMBL1126196, “Improvements in the minimum binding sequence of C5a: examination of His-67” (J Med Chem, 1992).

For assay [1], the system named is Cavia porcellus. Description: In vivo potency by its ability to cause evans blue dye leakage as a marker of increased vascular permeability when injected intradermally in guinea pig. It is filed as functional, organism-based.
The species named for assay [2] is Homo sapiens. Description: In vitro potency against polymorphonuclear leukocyte (PMNL) chemokinesis. The format is functional. In short, it runs like this:
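PMNL chemokinesis run over half-log concentration steps based on the binding Ki; EC50 obtained by least-squares regression as the concentration giving 50% of that peptide's own maximal response.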

Assay [3] is filed under the species Homo sapiens. As to the kind of experiment: In vitro agonist efficacy against polymorphonuclear leukocyte (PMNL) chemokinesis. Also noted: concentration or dose not given beside the values.
The test system of assay [4] is Cavia porcellus. Description: In vivo agonist efficacy by its ability to cause evans blue dye leakage as a marker of increased vascular permeability when injected intradermally in guinea pig. The format is functional. Set-up: concentration or dose not given beside the values. Put shortly: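 Guinea pig, intradermal injection of peptide at a single high concentration; Evans blue dye leakage read as vascular permeability increase, compared with the maximal response to a control rC5a injection included in each test group.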

The target in assay [5] is T1, C5a anaphylatoxin chemotactic receptor 1 (Homo sapiens, UniProt P21730).
T1 sequence (P21730 whole entry): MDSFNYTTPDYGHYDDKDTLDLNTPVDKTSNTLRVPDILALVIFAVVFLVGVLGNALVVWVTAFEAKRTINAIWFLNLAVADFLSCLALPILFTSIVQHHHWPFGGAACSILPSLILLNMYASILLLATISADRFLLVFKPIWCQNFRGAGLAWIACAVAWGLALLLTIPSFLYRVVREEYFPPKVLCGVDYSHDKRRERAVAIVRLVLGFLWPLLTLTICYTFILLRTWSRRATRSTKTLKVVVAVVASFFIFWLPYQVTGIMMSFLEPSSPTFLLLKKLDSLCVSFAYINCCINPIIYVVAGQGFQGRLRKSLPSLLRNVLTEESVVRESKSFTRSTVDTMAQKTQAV
As to the kind of experiment: Inhibitory activity against [125I]-rC5a binding to C5a anaphylatoxin chemotactic receptor in human polymorphonuclear leukocyte (PMNL) membranes. In short, it runs like this:
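Competition binding on human PMNL membrane fragments, peptides displacing ¹²⁵I-labelled recombinant C5a. Inhibition binding data converted to apparent dissociation constant (Ki) by the Cheng–Prusoff method.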

Square brackets hold non-standard residues; d marks the D form. Peptide text beside a SMILES is read from it. * marks the point of attachment. His(τ-Me) = Cn1cnc(C[C@H](N)C(=O)O)c1; His(π-Me) = Cn1cncc1C[C@H](N)C(=O)O; Hydrocinnamoyl = O=C(CCc1ccccc1)*; hPhe = N[C@@H](CCc1ccccc1)C(=O)O; Cha = N[C@@H](CC1CCCCC1)C(=O)O; Phg = N[C@H](C(=O)O)c1ccccc1

For the compound H-LRANISFKDMQLGR-OH, the half-maximal effective concentration (EC50) with Cavia porcellus [1] was below 300 µM; in the assay listed under Homo sapiens [2] it was 1.6 µM. For the same compound, the results for the Activity in the assay listed under Homo sapiens [3] and with Cavia porcellus [4] were 133% and 116%, respectively. Besides, the affinity in assay [5], expressed as Ki, was 0.81 µM.

`CSCC[C@H](NC(=O)[C@H](CC(=O)O)NC(=O)[C@H](CCCCN)NC(=O)[C@@H](N)Cc1cccs1)C(=O)N[C@@H](CCC(N)=O)C(=O)N[C@@H](CC(C)C)C(=O)NCC(=O)N[C@@H](CCCNC(=N)N)C(=O)O` gave an inhibition constant (Ki) in assay [5] of 2.1 µM.

On to `CSCC[C@H](NC(=O)[C@H](CC(=O)O)NC(=O)[C@H](CCCCN)NC(=O)[C@@H](N)Cc1cn(C)cn1)C(=O)N[C@@H](CCC(N)=O)C(=O)N[C@@H](CC(C)C)C(=O)NCC(=O)N[C@@H](CCCNC(=N)N)C(=O)O` (H-[His(τ-Me)]KDMQLGR-OH) [listing 1 of 2 here], for which the Activity in the assay filed under Homo sapiens [3] is 90%.

`CSCC[C@H](NC(=O)[C@H](CC(=O)O)NC(=O)[C@H](CCCCN)NC(=O)[C@H](N)Cc1ccccc1)C(=O)N[C@@H](CCC(N)=O)C(=O)N[C@@H](CC(C)C)C(=O)NCC(=O)N[C@@H](CCCN=C(N)N)C(=O)O`: the EC50 in the assay listed under Homo sapiens [2] was 80 µM. For the same compound, the Activity in the assay listed under Homo sapiens [3] came to 70%. This compound also registered a Ki in assay [5] of 79 µM.

Take `CSCC[C@H](NC(=O)[C@H](CC(=O)O)NC(=O)[C@H](CCCCN)NC(=O)[C@@H](N)CCc1ccccc1)C(=O)N[C@@H](CCC(N)=O)C(=O)N[C@@H](CC(C)C)C(=O)NCC(=O)N[C@@H](CCCN=C(N)N)C(=O)O` (H-[hPhe]KDMQLGR-OH): the EC50 in the assay listed under Homo sapiens [2] amounted to 15 µM. Further, the Activity in the assay filed under Homo sapiens [3] came to 162%.

As to H-ANISFKDMQLGR-OH, the EC50 was below 100 µM in the assay with Cavia porcellus [1] and 0.25 µM in the assay listed under Homo sapiens [2]. Further, the Activity came out at 85% in the assay filed under Homo sapiens [3] and 69% with Cavia porcellus [4].

`CSCC[C@H](NC(=O)[C@H](CC(=O)O)NC(=O)[C@H](CCCCN)NC(=O)[C@@H](N)Cc1ccccc1)C(=O)N[C@@H](CCC(N)=O)C(=O)N[C@@H](CC(C)C)C(=O)NCC(=O)N[C@@H](CCCN=C(N)N)C(=O)O`: the values for the 50% effective concentration (EC50) in the assay with Cavia porcellus [1] and in the assay listed under Homo sapiens [2] were below 1000 µM and 0.46 µM, respectively. Moreover, the Activity in the assay listed under Homo sapiens [3] is reported as 132%; in the assay with Cavia porcellus [4], 60%. The compound also gave a Ki in assay [5] of 0.26 µM.

In the case of `CSCC[C@H](NC(=O)[C@H](CC(=O)O)NC(=O)[C@H](CCCCN)NC(=O)[C@@H](N)Cc1cccs1)C(=O)N[C@@H](CCC(N)=O)C(=O)N[C@@H](CC(C)C)C(=O)NCC(=O)N[C@@H](CCCN=C(N)N)C(=O)O` [listing 1 of 2 here], the Activity in the assay filed under Homo sapiens [3] is 142%.

Turning to `CSCC[C@H](NC(=O)[C@H](CC(=O)O)NC(=O)[C@H](CCCCN)NC(=O)[C@@H](N)CC1CCCCC1)C(=O)N[C@@H](CCC(N)=O)C(=O)N[C@@H](CC(C)C)C(=O)NCC(=O)N[C@@H](CCCN=C(N)N)C(=O)O` (H-[Cha]KDMQLGR-OH) [listing 1 of 2 here], the EC50 in the assay filed under Homo sapiens [2] worked out at 3 µM.

Consider `CSCC[C@H](NC(=O)[C@H](CC(=O)O)NC(=O)[C@H](CCCCN)NC(=O)[C@@H](N)Cc1cccs1)C(=O)N[C@@H](CCC(N)=O)C(=O)N[C@@H](CC(C)C)C(=O)NCC(=O)N[C@@H](CCCN=C(N)N)C(=O)O` [listing 2 of 2 here], for which the EC50 with Cavia porcellus [1] is below 1000 µM; in the assay listed under Homo sapiens [2] it was 0.53 µM.

Take `CSCC[C@H](NC(=O)[C@H](CC(=O)O)NC(=O)[C@H](CCCCN)NC(=O)CCc1ccccc1)C(=O)N[C@@H](CCC(N)=O)C(=O)N[C@@H](CC(C)C)C(=O)NCC(=O)N[C@@H](CCCNC(=N)N)C(=O)O` (Hydrocinnamoyl-KDMQLGR-OH): the inhibition constant Ki in assay [5] came to 4.4 µM.

In the assay listed under Homo sapiens [2], `CSCC[C@H](NC(=O)[C@H](CC(=O)O)NC(=O)[C@H](CCCCN)NC(=O)CCc1ccccc1)C(=O)N[C@@H](CCC(N)=O)C(=O)N[C@@H](CC(C)C)C(=O)NCC(=O)N[C@@H](CCCN=C(N)N)C(=O)O` (Hydrocinnamoyl-KDMQLGR-OH) came in with an EC50 of 0.8 µM. The compound also gave an Activity in the assay listed under Homo sapiens [3] of 84%.

Regarding `CSCC[C@H](NC(=O)[C@H](CC(=O)O)NC(=O)[C@H](CCCCN)NC(=O)[C@@H](N)Cc1cn(C)cn1)C(=O)N[C@@H](CCC(N)=O)C(=O)N[C@@H](CC(C)C)C(=O)NCC(=O)N[C@@H](CCCNC(=N)N)C(=O)O` (H-[His(τ-Me)]KDMQLGR-OH) [listing 2 of 2 here], in the assay listed under Homo sapiens [2], the half-maximal effective concentration (EC50) was determined as 17 µM. In addition, the Ki in assay [5] was 58 µM.

The compound Ac-FKDMQLGR-OH [listing 1 of 2 here] came in with an Activity in the assay listed under Homo sapiens [3] of 76%.

In turn, `CSCC[C@H](NC(=O)[C@H](CC(=O)O)NC(=O)[C@H](CCCCN)NC(=O)[C@H](N)Cc1cccs1)C(=O)N[C@@H](CCC(N)=O)C(=O)N[C@@H](CC(C)C)C(=O)NCC(=O)N[C@@H](CCCN=C(N)N)C(=O)O` yielded an Activity in the assay with Cavia porcellus [4] of 85%.

In the case of `CSCC[C@H](NC(=O)[C@H](CC(=O)O)NC(=O)[C@H](CCCCN)NC(=O)[C@@H](N)CCc1ccccc1)C(=O)N[C@@H](CCC(N)=O)C(=O)N[C@@H](CC(C)C)C(=O)NCC(=O)N[C@@H](CCCNC(=N)N)C(=O)O` (H-[hPhe]KDMQLGR-OH), the affinity in assay [5] corresponds to a Ki of 36 µM.

For the compound H-HKDMQLGR-OH, the EC50 in the assay listed under Homo sapiens [2] worked out at 110 µM. Also, the Activity in the assay listed under Homo sapiens [3] amounted to 129%.

In the assay listed under Homo sapiens [3], `CSCC[C@H](NC(=O)[C@H](CC(=O)O)NC(=O)[C@H](CCCCN)NC(=O)[C@@H](N)c1ccccc1)C(=O)N[C@@H](CCC(N)=O)C(=O)N[C@@H](CC(C)C)C(=O)NCC(=O)N[C@@H](CCCN=C(N)N)C(=O)O` (H-[Phg]KDMQLGR-OH) [listing 1 of 2 here] came in with an Activity of 72%.

In the assay listed under Homo sapiens [3], `CSCC[C@H](NC(=O)[C@H](CC(=O)O)NC(=O)[C@H](CCCCN)NC(=O)[C@@H](N)CC1CCCCC1)C(=O)N[C@@H](CCC(N)=O)C(=O)N[C@@H](CC(C)C)C(=O)NCC(=O)N[C@@H](CCCN=C(N)N)C(=O)O` (H-[Cha]KDMQLGR-OH) [listing 2 of 2 here] returned an Activity of 154%.

`CSCC[C@H](NC(=O)[C@H](CC(=O)O)NC(=O)[C@H](CCCCN)NC(=O)[C@@H](N)CC1CCCCC1)C(=O)N[C@@H](CCC(N)=O)C(=O)N[C@@H](CC(C)C)C(=O)NCC(=O)N[C@@H](CCCNC(=N)N)C(=O)O` (H-[Cha]KDMQLGR-OH): the Ki in assay [5] worked out at 13 µM.

With `CSCC[C@H](NC(=O)[C@H](CC(=O)O)NC(=O)[C@H](CCCCN)NC(=O)[C@@H](N)c1ccccc1)C(=O)N[C@@H](CCC(N)=O)C(=O)N[C@@H](CC(C)C)C(=O)NCC(=O)N[C@@H](CCCN=C(N)N)C(=O)O` (H-[Phg]KDMQLGR-OH) [listing 2 of 2 here], it took 10 µM to reach a half-maximal effect in the assay listed under Homo sapiens [2] (EC50). Moreover, in assay [5], the Ki was 31 µM.

The compound Ac-FKDMQLGR-OH [listing 2 of 2 here] returned a concentration giving a half-maximal response (EC50) in the assay listed under Homo sapiens [2] of 0.44 µM. For the same compound, the Ki in assay [5] came to 0.2 µM.

Turning to `CSCC[C@H](NC(=O)[C@H](CC(=O)O)NC(=O)[C@H](CCCCN)NC(=O)[C@@H](N)Cc1cncn1C)C(=O)N[C@@H](CCC(N)=O)C(=O)N[C@@H](CC(C)C)C(=O)NCC(=O)N[C@@H](CCCN=C(N)N)C(=O)O` (H-[His(π-Me)]KDMQLGR-OH), it took 110 µM to reach a half-maximal effect in the assay filed under Homo sapiens [2] (EC50). The same compound registered an Activity in the assay filed under Homo sapiens [3] of 88%. Moreover, the inhibition constant Ki in assay [5] stood at 180 µM.

Consider H-ISFKDMQLGR-OH, for which the results for the EC50 in the assay on Cavia porcellus [1] and in the assay listed under Homo sapiens [2] were below 100 µM and 0.72 µM, respectively. Further, the Activity in the assay listed under Homo sapiens [3] is 76%; with Cavia porcellus [4] it was 54%.

As a reminder, the EC50 is the concentration at which the effect is half-maximal. What is called Ki is a measure of affinity in units of concentration, obtained from inhibition or displacement.
